One data set relates to Plasmodium berghei. As to the kind of experiment: Inhibition of Plasmodium berghei recombinant CDPK1 by fluorescence assay in presence of rhodamine-labeled ParM. An outline of the steps:
(§1)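 Recombinant CDPK1 (P. berghei or P. vivax) ATPase activity followed with an ADP-sensitive biosensor, rhodamine-labeled ParM; reaction progress tracked as rising fluorescence from ADP accumulation on a plate reader.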

In data set [1] the target is T1, NUAK family SNF1-like kinase 1 (Homo sapiens) (UniProt O60285).
T1 sequence (whole entry): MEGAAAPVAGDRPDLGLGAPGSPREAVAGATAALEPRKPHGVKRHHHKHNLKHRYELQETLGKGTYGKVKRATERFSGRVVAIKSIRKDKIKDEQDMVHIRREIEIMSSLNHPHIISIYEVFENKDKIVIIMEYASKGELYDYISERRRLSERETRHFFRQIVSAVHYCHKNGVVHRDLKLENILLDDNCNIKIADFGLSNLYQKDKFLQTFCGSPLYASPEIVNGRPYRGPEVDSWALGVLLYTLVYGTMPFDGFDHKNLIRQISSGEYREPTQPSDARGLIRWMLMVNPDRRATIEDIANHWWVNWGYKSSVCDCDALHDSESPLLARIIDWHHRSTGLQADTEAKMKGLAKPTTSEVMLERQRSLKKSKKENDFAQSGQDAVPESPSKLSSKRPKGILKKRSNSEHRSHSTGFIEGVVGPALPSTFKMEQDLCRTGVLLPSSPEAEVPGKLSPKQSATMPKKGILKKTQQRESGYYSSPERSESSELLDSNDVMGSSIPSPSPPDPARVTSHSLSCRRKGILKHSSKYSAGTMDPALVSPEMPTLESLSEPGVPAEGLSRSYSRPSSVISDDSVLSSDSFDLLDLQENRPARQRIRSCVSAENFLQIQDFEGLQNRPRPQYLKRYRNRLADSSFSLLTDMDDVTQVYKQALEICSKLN
As to the kind of experiment: Inhibition of human NUAK1 at 1 uM.

In data set [2] the target is Receptor tyrosine-protein kinase erbB-4 (Homo sapiens) (UniProt Q15303). As to the kind of experiment: Inhibition of human HER4 at 1 uM.
Another data set deals with Plasmodium vivax. Kind of data set: Inhibition of Plasmodium vivax recombinant CDPK1 by fluorescence assay in presence of rhodamine-labeled ParM. In short, it runs like this: as §1
Data set [3] can be described thus: Metabolic stability in human liver microsomes after 30 mins. Type of data set: ADME, Microsome. The following applies: read-out: Stability. A general note: Microsomes from liver hold many membrane-bound enzymes, among them those of drug oxidation.
The nature of data set [4]: Metabolic stability in mouse liver microsomes after 30 mins. It is filed as ADME, Microsome. The following applies: read-out: Stability.
Data set [5] addresses Calcium/calmodulin-dependent protein kinase type 1 (Homo sapiens) (UniProt Q14012). As to the kind of experiment: Inhibition of human CAMK1 at 1 uM.
In data set [6] the target is Ribosomal protein S6 kinase alpha-1 (Homo sapiens) (UniProt Q15418). Kind of data set: Inhibition of human RSK1 at 1 uM.
Data set [7] concerns the target Phosphorylase kinase (Homo sapiens) (UniProt P15735+P46020+P46019+Q93100+Q16816). As to the kind of experiment: Inhibition of human PHK at 1 uM. Type of data set: protein-complex assay.
In data set [8] the target is T2, Mitogen-activated protein kinase kinase kinase kinase 2 (Homo sapiens) (UniProt Q12851).
T2 sequence (whole entry): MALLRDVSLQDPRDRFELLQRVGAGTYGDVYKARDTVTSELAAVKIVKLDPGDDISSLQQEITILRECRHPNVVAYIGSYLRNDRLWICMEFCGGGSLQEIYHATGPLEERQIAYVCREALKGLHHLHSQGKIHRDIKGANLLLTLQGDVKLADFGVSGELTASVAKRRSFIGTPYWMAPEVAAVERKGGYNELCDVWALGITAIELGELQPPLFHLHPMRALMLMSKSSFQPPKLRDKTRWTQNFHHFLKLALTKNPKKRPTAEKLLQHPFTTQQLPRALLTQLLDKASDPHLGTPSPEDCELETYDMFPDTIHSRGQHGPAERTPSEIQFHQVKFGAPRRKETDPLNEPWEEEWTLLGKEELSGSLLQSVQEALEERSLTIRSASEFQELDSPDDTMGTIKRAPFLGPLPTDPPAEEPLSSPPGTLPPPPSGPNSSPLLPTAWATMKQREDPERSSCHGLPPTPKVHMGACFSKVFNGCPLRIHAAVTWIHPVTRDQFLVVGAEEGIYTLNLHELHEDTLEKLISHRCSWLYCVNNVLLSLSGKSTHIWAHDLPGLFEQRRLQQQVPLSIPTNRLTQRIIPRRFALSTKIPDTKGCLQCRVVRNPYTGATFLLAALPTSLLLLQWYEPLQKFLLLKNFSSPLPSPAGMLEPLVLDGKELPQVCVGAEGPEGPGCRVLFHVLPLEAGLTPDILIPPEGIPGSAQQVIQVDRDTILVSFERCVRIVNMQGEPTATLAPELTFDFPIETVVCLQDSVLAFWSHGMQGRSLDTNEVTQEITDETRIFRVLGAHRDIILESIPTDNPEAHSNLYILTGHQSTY
As to the kind of experiment: Inhibition of human GCK at 1 uM.

Data set [9] has as its target T3, Serine/threonine-protein kinase D1 (Homo sapiens) (UniProt Q15139).
T3 sequence (whole entry): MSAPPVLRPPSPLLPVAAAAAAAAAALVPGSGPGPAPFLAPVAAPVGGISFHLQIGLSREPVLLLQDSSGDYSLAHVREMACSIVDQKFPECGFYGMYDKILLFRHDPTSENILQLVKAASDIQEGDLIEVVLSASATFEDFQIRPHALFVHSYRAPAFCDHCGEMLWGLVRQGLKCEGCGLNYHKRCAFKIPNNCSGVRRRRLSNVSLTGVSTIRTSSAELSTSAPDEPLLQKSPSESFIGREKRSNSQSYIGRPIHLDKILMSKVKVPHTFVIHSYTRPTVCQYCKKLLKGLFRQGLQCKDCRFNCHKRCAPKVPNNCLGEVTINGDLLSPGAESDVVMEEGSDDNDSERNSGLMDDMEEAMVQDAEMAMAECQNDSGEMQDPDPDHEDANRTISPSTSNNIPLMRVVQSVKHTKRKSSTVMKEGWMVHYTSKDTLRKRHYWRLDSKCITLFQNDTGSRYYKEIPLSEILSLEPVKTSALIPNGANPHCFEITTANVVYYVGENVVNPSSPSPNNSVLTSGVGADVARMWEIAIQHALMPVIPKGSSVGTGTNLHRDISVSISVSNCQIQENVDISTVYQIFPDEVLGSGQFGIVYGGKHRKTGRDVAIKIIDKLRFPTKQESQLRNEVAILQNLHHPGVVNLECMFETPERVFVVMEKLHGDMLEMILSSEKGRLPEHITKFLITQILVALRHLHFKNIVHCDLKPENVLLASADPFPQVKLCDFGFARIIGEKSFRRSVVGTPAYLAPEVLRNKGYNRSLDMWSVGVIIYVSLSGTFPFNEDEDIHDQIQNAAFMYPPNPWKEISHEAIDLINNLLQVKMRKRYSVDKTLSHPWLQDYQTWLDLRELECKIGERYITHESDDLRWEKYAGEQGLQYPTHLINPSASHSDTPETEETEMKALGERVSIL
As to the kind of experiment: Inhibition of human PKD1 at 1 uM.

The target in data set [10] is Aurora kinase B (Homo sapiens) (UniProt Q96GD4). Kind of data set: Inhibition of human Aurora B at 1 uM.
Data set [11] deals with Tyrosine-protein kinase Yes (Homo sapiens) (UniProt P07947). As to the kind of experiment: Inhibition of human YES1 at 1 uM.
In data set [12] the target is Mitogen-activated protein kinase kinase kinase 9 (Homo sapiens) (UniProt P80192). Kind of data set: Inhibition of human MLK1 at 1 uM.
In data set [13] the target is Serine/threonine-protein kinase Chk2 (Homo sapiens) (UniProt O96017). Kind of data set: Inhibition of human CHK2 at 1 uM.
Data set [14] deals with Tyrosine-protein kinase Lck (Homo sapiens) (UniProt P06239). Kind of data set: Inhibition of human LCK at 1 uM.
Data set [15] addresses Dual specificity mitogen-activated protein kinase kinase 1 (Homo sapiens) (UniProt Q02750). As to the kind of experiment: Inhibition of human MKK1 at 1 uM.
The nature of data set [16]: Intrinsic clearance in mouse. Conditions: in vivo. Type of data set: ADME, organism-based.
Data set [17] has as its target Proto-oncogene tyrosine-protein kinase Src (Homo sapiens) (UniProt P12931). As to the kind of experiment: Inhibition of human SRC at 1 uM.
The species entered for the next data set is Homo sapiens. Kind of data set: Inhibition of human VEGFR at 1 uM.

Calls of active or inactive are those of the source. No cut-off for these calls is given here.

Chain of Ribosomal protein S6 kinase alpha-1 (Homo sapiens) (Q15418 whole entry): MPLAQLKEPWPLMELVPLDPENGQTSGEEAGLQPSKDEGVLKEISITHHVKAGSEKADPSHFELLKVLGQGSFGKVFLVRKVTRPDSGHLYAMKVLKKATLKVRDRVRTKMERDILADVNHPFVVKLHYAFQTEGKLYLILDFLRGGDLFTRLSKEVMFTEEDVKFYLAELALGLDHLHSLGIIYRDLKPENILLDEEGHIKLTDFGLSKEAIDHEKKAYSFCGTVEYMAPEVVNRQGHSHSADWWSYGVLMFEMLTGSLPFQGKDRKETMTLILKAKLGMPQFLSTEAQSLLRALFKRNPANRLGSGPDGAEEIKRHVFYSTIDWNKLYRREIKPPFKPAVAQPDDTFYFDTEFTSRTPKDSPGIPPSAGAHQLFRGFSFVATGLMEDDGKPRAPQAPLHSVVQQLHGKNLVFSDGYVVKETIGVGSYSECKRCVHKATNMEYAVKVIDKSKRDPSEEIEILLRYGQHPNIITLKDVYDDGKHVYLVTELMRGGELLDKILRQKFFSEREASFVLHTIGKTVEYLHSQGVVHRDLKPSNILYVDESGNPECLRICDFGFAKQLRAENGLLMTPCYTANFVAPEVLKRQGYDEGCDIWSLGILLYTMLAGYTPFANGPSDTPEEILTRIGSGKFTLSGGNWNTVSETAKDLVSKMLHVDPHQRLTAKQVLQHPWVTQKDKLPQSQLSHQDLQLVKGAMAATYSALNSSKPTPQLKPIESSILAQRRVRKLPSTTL
Chain of Tyrosine-protein kinase Yes (Homo sapiens) (P07947 2-543 limits assumed): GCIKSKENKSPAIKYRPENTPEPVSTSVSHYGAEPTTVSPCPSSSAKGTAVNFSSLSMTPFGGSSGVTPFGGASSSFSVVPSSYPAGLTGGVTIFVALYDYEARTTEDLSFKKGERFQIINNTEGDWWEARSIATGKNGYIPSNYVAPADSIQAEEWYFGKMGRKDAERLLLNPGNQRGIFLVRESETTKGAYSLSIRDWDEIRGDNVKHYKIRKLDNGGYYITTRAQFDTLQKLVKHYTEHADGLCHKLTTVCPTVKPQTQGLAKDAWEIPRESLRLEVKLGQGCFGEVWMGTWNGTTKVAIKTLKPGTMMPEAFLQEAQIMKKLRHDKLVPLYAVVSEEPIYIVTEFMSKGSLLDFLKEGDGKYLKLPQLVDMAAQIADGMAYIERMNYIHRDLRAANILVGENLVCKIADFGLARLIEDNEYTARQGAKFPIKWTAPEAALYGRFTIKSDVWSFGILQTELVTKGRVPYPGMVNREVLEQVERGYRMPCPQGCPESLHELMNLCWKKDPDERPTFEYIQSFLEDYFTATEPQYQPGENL
Chain of Serine/threonine-protein kinase Chk2 (Homo sapiens) (O96017 whole entry): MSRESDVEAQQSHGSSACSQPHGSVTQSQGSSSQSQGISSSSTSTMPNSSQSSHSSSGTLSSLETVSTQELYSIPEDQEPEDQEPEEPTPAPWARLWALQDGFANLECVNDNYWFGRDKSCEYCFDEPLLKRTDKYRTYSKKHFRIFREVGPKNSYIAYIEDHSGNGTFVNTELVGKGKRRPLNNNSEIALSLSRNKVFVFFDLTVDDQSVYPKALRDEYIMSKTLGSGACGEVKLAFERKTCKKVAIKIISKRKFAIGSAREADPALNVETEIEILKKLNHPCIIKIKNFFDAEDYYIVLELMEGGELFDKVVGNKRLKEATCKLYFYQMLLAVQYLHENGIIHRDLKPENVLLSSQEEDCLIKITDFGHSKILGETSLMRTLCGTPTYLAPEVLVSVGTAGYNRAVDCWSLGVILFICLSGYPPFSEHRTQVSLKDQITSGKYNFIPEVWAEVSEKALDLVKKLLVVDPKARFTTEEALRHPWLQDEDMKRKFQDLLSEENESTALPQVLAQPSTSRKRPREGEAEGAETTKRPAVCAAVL
Chain of Receptor tyrosine-protein kinase erbB-4 (Homo sapiens) (Q15303 whole entry): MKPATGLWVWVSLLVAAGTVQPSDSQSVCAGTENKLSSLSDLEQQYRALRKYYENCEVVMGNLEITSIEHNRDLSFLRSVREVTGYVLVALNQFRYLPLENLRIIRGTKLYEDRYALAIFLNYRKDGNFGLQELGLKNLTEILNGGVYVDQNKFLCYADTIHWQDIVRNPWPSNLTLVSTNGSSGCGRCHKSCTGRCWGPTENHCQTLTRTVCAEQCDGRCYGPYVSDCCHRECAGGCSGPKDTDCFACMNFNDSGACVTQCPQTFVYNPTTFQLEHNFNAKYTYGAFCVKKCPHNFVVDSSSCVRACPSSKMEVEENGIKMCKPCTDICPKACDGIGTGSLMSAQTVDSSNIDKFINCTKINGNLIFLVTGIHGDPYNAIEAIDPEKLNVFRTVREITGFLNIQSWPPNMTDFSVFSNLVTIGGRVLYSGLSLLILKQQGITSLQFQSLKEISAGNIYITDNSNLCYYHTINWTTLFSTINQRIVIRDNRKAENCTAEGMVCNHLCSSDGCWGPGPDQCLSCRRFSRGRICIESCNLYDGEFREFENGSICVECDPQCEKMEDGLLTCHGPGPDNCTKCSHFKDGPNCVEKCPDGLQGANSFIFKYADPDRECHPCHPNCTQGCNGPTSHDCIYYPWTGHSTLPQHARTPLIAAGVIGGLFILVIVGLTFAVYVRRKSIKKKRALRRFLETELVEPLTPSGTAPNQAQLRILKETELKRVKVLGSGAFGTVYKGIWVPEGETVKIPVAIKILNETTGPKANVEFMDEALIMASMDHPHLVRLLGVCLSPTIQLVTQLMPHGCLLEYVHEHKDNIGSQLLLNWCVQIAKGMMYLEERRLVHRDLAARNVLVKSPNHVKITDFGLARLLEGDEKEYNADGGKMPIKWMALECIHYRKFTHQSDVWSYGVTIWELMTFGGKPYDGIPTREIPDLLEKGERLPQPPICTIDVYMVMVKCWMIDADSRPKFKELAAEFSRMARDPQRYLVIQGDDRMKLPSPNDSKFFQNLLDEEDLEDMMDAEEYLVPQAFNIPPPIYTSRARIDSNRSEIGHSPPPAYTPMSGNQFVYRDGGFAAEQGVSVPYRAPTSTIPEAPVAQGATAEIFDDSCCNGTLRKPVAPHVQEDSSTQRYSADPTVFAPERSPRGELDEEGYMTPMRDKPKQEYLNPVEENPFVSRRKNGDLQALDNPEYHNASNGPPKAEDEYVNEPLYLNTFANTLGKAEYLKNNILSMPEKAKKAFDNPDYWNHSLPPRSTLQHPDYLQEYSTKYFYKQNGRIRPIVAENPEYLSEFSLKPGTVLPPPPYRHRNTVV
Chain of Proto-oncogene tyrosine-protein kinase Src (Homo sapiens) (P12931 2-536 limits assumed): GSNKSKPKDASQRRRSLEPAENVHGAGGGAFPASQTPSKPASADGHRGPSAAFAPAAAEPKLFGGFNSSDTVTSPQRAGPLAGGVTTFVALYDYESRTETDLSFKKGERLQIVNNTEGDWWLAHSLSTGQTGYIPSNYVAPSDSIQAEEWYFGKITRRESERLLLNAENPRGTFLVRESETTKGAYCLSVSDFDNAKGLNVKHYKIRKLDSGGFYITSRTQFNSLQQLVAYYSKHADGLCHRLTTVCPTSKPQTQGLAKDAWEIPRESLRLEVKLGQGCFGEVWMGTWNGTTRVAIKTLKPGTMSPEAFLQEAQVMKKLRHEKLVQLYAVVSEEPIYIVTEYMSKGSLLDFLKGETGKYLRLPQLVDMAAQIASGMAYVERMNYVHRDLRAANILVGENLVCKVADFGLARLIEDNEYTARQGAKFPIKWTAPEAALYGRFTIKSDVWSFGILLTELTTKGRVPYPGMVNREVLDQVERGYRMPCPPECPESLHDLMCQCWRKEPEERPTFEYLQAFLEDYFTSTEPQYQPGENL
Chain of Mitogen-activated protein kinase kinase kinase 9 (Homo sapiens) (P80192 whole entry, looked up): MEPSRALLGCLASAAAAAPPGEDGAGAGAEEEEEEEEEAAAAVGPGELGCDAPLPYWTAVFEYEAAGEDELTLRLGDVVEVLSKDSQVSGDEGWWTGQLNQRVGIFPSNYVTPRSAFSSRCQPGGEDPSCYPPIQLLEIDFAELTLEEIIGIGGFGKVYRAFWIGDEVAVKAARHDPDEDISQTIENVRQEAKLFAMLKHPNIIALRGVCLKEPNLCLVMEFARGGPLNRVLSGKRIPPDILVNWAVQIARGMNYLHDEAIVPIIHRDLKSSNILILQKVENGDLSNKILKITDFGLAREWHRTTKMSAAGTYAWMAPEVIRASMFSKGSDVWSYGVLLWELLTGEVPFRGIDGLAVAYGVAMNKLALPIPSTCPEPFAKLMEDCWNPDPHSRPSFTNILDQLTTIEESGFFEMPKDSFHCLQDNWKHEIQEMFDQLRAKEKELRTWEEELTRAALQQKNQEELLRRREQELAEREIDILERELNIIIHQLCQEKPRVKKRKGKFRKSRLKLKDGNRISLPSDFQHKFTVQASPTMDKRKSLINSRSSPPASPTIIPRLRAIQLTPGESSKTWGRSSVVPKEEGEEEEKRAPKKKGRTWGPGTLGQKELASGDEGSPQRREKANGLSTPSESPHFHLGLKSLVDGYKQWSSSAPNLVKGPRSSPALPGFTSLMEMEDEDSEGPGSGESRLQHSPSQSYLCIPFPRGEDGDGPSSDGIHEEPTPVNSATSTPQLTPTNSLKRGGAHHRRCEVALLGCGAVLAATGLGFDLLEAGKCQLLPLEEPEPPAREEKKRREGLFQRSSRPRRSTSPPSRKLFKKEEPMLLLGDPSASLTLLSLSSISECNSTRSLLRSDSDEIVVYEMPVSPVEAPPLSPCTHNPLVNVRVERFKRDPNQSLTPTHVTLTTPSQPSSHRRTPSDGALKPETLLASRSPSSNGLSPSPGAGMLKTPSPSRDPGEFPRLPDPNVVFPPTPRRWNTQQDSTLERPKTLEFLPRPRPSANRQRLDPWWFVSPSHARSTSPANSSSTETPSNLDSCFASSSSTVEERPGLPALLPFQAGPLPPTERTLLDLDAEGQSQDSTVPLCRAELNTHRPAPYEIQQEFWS

For `CC(C)CCNC(=O)c1ccc(-c2cnc3ccc(NC4CCN(C)CC4)nn23)cc1`, the inhibition entry in the data set on Plasmodium berghei was “Active”.

Regarding `CC(C)CCNc1ccc(-c2cnc3ccc(N4CCC(N)CC4)nn23)cn1`, the inhibition entry (in data set [1]; in [2]; with Plasmodium vivax; in the data set with Plasmodium berghei; in [5]; in data set [6]) was “Active” in each case. For the same compound, the inhibition result in data set [7] was “Active”. For the same compound, the remaining at 0.5 h in [3] and in [4] was 90% throughout.

On to `COCCNc1ccc(-c2cnc3ccc(NC4CCN(C)CC4)nn23)cn1`, for which the inhibition entry in the data set with Plasmodium berghei is “Active”.

Take `COC(=O)Nc1cccc(-c2cnc3ccc(NC4CCN(C)CC4)nn23)c1`: the inhibition result in the data set on Plasmodium berghei is “Active”.

`NC(=O)c1ccc(-c2cnc3ccc(NCCc4ccccn4)nn23)cc1`: the inhibition entry in the data set on Plasmodium berghei was “Active”.

Regarding `CC(C)CCNc1ccc(-c2cnc3ccc(NC4CCN(C)CC4)nn23)cn1`, the inhibition result (in data set [8]; in data set [9]; in [10]; in data set [1]; in data set [11]; in the data set with Plasmodium vivax) was “Active” in each case. Further, the inhibition result (in data set [12]; in data set [13]; in data set [14]; in the data set with Plasmodium berghei; in data set [6]; in data set [15]) was “Active” each time. In addition, the inhibition result (in data set [17]; in the data set filed under Homo sapiens) was “Active” throughout. Also, in data set [4], the remaining at 0.5 h amounted to 63%. The same compound had a CLint scaled in data set [16] of 49.7 mL/min/kg.

For `CC(=O)Nc1cccc(-c2cnc3ccc(N[C@H]4CC[C@H](N)CC4)nn23)c1`, the inhibition result in the data set with Plasmodium berghei is “Active”.

In the case of `CC(C)CCNc1ccc(-c2cnc3ccc(N4CCN(C)CC4)nn23)cn1`, the inhibition entry with Plasmodium berghei was “Active”.

`CC(C)CCNc1ncc(-c2cnc3ccc(NC4CCN(C)CC4)nn23)cn1`: in the data set with Plasmodium berghei, the inhibition result was “Active”.

On to `CC(C)CCNc1ncc(-c2cnc3ccc(N[C@H]4CC[C@H](N)CC4)nn23)cn1`, for which the inhibition entry in the data set on Plasmodium berghei is “Active”.

As to `CC(C)CCNc1ccc(-c2cnc3ccc(NC4CCN(C)C4)nn23)cn1` (centres undefined), the inhibition entry (with Plasmodium vivax; in the data set on Plasmodium berghei; in data set [6]) was “Active” throughout. Besides, the figures for the remaining at 0.5 h in [3] and in data set [4] were 63% and 74%, respectively.

With `CC(C)CCNc1nccc(-c2cnc3ccc(NC4CCN(C)CC4)nn23)n1`, the inhibition result in the data set on Plasmodium berghei is “Active”.

Consider `CC(C)CCNc1ccc(-c2cnc3ccc(N4CCC(N(C)C)CC4)nn23)cn1`, for which the remaining at 0.5 h in data set [3] worked out at 80%; in data set [4] it was 84%. The inhibition entry in the data set with Plasmodium berghei was “Active”.

Turning to `CN1CCC(Nc2ccc3ncc(-c4ccc(NCC5CC5)nc4)n3n2)CC1`, the inhibition entry in the data set with Plasmodium berghei was “Active”.

For `NC(=O)c1ccc(-c2cnc3ccc(NCCc4cccnc4)nn23)cc1`, in the data set on Plasmodium berghei, the inhibition entry was “Active”.

On to `CC(C)CCOc1ccc(-c2cnc3ccc(N[C@H]4CC[C@H](N)CC4)nn23)cn1`, for which the inhibition result in the data set on Plasmodium berghei is “Active”.

Regarding `Fc1cccc(-c2cnc3ccc(NCCc4cccnc4)nn23)c1`, the inhibition entry in the data set on Plasmodium berghei was “Active”.

Consider `N#Cc1ccc(-c2cnc3ccc(NCCc4cccnc4)nn23)cc1`, for which the inhibition result in the data set with Plasmodium berghei is “Active”.

On to `CC(=O)Nc1cccc(-c2cnc3ccc(NCCc4ccccn4)nn23)c1`, for which the inhibition result with Plasmodium berghei is “Active”.

On to `CC(C)CCNc1ccc(-c2cnc3ccc(NC4CN(C)C4)nn23)cn1`, for which the inhibition result in the data set with Plasmodium berghei is “Active”.

Turning to `CC(C)CCNc1cc(-c2cnc3ccc(NC4CCN(C)CC4)nn23)ccn1`, the inhibition entry in the data set on Plasmodium berghei is “Active”.

Take `CC(C)CCNC(=O)c1ccc(-c2cnc3ccc(N[C@H]4CC[C@H](N)CC4)nn23)cc1`: the inhibition result with Plasmodium berghei is “Active”.

Take `CC(C)CCNc1ccc(-c2cnc3ccc(NC4CCNCC4)nn23)cn1`: the inhibition entry with Plasmodium berghei was “Active”.

Regarding `CN1CCC(Nc2ccc3ncc(-c4cccc(NC(=O)C5CC5)c4)n3n2)CC1`, the inhibition entry with Plasmodium berghei is “Active”.

For the compound `CCCCNc1ccc(-c2cnc3ccc(NC4CCN(C)CC4)nn23)cn1`, the inhibition result in the data set on Plasmodium berghei was “Active”.

For orientation: CLint scaled means the capacity of the preparation to metabolise the compound, expressed as a volume cleared per time. Low values mean greater metabolic stability, high ones faster metabolism.

The values above are taken from ChEMBL document CHEMBL2380237, “Substituted imidazopyridazines are potent and selective inhibitors of Plasmodium falciparum calcium-dependent protein kinase 1 (PfCDPK1)” (Bioorg Med Chem Lett, 2013).
